Measured values reported in ChEMBL document CHEMBL5321214, “Targeting the multifaceted neurotoxicity of Alzheimer's disease by tailored functionalisation of the curcumin scaffold” (Eur J Med Chem, 2023).
Activity calls are given as the source filed them. The rule behind the calls is not given here.

Key:
SH-SY5Y [1] = assay: Cytotoxicity against human SH-SY5Y cells assessed as decrease in cell viability at >5 uM incubated for 24 hrs by MTT assay; type: toxicity, cell-based
Procedure, shortened: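 SH-SY5Y, 2×10^4 cells/well, grown 24 h then exposed 24 h (1.25–40 μM) at 37 °C, 5% CO2. MTT 0.5 mg/mL in HBSS for 2 h, washed, formazan dissolved in isopropanol, read at 570 nm (reference 690 nm).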

SH-SY5Y [2] = assay: Antioxidant activity in human SH-SY5Y cells assessed as reduction in intracellular ROS formation at 2.5 uM incubated for 24 hrs followed by incubation with t-BuOOH for 30 mins by H2DCF-DA staining based fluorescence analysis; type: functional; settings: time 24.5 hrs
Procedure, shortened: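 SH-SY5Y (2×10^4 cells/well) exposed to 2.5 μM for 24 h, loaded with H2DCF-DA 30 min at room temperature, probe removed, then challenged with 50 μM t-BuOOH 30 min at room temperature. Fluorescence ex 485/em 535 nm, expressed as % ROS increase. Three independent experiments; one-way ANOVA with Dunnett's test.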

Drosophila [3] = assay: Downregulation of SOD1 transcript expression in Spastin Drosophila (Tubulin/Gal4 RNAi DSpast) neurodegenerative model at 10 uM flies raised in compound-enriched food by real-time PCR analysis; type: functional
Procedure, shortened: (§1)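 Total RNA from 5 third-instar Spastin-RNAi larvae raised on standard or compound-enriched food; Tubulin-Gal4/+ as control line. One-step SYBR RT-qPCR normalised to Rp49 by the 2^−ΔΔCt method. n = 3 experiments; one-way ANOVA, Tukey's test.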

[4] = target: Amyloid-beta precursor protein (Homo sapiens) (UniProt P05067); assay: Anti-oligomeric activity against Abeta42 (unknown origin) assessed as depletion of the formation of toxic HMW Abeta42 oligomers at 5 uM measured at day 7 from sample solubilization by capillary electrophoresis assay; settings: time 7.0 day
Procedure, shortened: (§2)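 Aβ42 stock diluted to 221 μM in 20 mM sodium phosphate pH 7.4 containing compound (ethanol stocks 1.53 mM). Capillary electrophoresis: BGE 80 mM sodium phosphate pH 7.4, 30 mbar × 3 s hydrodynamic injection, +12 kV, 25 °C, 200 nm detection. Oligomers assigned by effective mobility; HMW oligomer peak quantified semiquantitatively as normalised area %.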

[5] = target: Keap1/Nrf2 (Homo sapiens) (UniProt Q16236+Q14145); assay: Activation of Keap1/Nrf2 in human SH-SY5Y cells assessed as Nrf2 nuclear translocation by measuring increase in nuclear to cytosolic Nrf2 ratio at 2.5 uM incubated for 3 hrs by western blot analysis; type: cell-based; settings: filed as activator
Procedure, shortened: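 SH-SY5Y seeded 2×10^6 cells/dish, grown 24 h, then exposed 3 h at 37 °C, 5% CO2. Nuclear and cytosolic fractions immunoblotted for Nrf2, membranes stripped and reprobed for β-actin and lamin B1 as loading references. Mean ± SEM of three independent experiments; one-way ANOVA with Dunnett's test.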

SH-SY5Y [6] = assay: Antioxidant activity in human SH-SY5Y cells assessed as increase in intracellular GSH level at 2.5 uM incubated for 24 hrs by […] fluorescence analysis; type: functional
Procedure, shortened: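 SH-SY5Y (2×10^4 cells/well) grown 24 h, then exposed to 2.5 μM for 24 h at 37 °C. Fluorescent probe added 30 min at 37 °C; read at ex 355/em 460 nm. GSH (μM) from a GSH standard curve. Mean ± SEM of three experiments; one-way ANOVA with Dunnett's test.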

[7] = Toxicity against Drosophila W1118 assessed as proportion of eclosed-flies at 1 uM measured after 72 hrs
[8] = Effect on TNF-alpha release in Sprague-Dawley rat microglial cells at 5 uM by ELISA; type: toxicity, cell-based; settings: microglia
Procedure, shortened: (§3)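 Primary cortical rat microglia in DMSO (≤0.1%) or vehicle for 1 h, then 100 ng/mL LPS for 24 h. TNF-α and IL-1β in culture medium by ELISA against standard curves (pg/mL), expressed as % of LPS-stimulated cultures. Mean ± SEM of 3 independent experiments; one-way ANOVA, Holm-Sidak test.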

[9] = Toxicity against Drosophila W1118 assessed as proportion of eclosed-flies at 10 uM measured after 72 hrs
Drosophila [10] = assay: Antioxidant activity in Spastin Drosophila (Tubulin/Gal4 RNAi DSpast) neurodegenerative model assessed as decrease in intracelluar ROS level in brain at 10 uM flies raised in compound-enriched food by DHE staining based fluorescence analysis; type: functional, organism-based
Procedure, shortened: (§4)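 Spastin-RNAi (Tubulin-Gal4 cross, 28 °C) third-instar larvae raised on compound-enriched food, dissected in HL3, stained 30 min with 30 μM DHE, fixed in 4% PFA, DAPI counterstained. Confocal imaging (DHE 580–630 nm); two 2500 μm² ROIs per muscle or two 1900 μm² ROIs per brain, 10–15 larvae per group; DHE/DAPI ratio.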

Microglia [11] = assay: Antiinflammatory activity against Sprague-Dawley rat microglial cells assessed as inhibition of LPS-induced IL-1 beta production at 1 to 5 uM pretreated with compound for 1 hr followed by LPS stimulation for 24 hrs by ELISA; type: functional, cell-based; settings: dose 1-5 µM, time 25.0 hrs; procedure, shortened: as §3
Microglia [12] = assay: Antiinflammatory activity against Sprague-Dawley rat microglial cells assessed as downregulation of TNF-alpha mRNA expression at 5 uM pretreated with compound for 1 hr followed by LPS stimulation for 6 hrs by real-time PCR analysis; type: functional, cell-based; settings: time 7.0 hrs
Procedure, shortened: (§5)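 Primary cortical microglia (postnatal day 1 rat pups, shaken off mixed glial cultures, ~97% Iba1-positive). Compound (DMSO ≤0.1%) for 1 h, then 100 ng/mL ultra-pure E. coli LPS for 6 h. QIAzol RNA extraction, SuperScript IV reverse transcription, real-time PCR. Mean ± SEM, n = 3 in triplicate; one-way ANOVA, Holm-Sidak test.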

Drosophila [13] = assay: Downregulation of Nrf2 transcript expression in Spastin Drosophila (Tubulin/Gal4 RNAi DSpast) neurodegenerative model at 10 uM flies raised in compound-enriched food by real-time PCR analysis; type: functional; procedure, shortened: as §1
[14] = Toxicity against Drosophila W1118 assessed as proportion of eclosed-flies at 50 uM measured after 72 hrs
Drosophila [15] = assay: Antioxidant activity in Spastin Drosophila (Tubulin/Gal4 RNAi DSpast) neurodegenerative model assessed as decrease in intracelluar ROS level in A2 muscle at 10 uM flies raised in compound-enriched food by DHE staining based fluorescence analysis; type: functional, organism-based; procedure, shortened: as §4
Drosophila [16] = assay: Effect on CAT transcript expression in Spastin Drosophila (Tubulin/Gal4 RNAi DSpast) neurodegenerative model at 10 uM flies raised in compound-enriched food by real-time PCR analysis; type: functional; procedure, shortened: as §1
[17] = Toxicity against Drosophila W1118 assessed as proportion of eclosed-flies at 20 uM measured after 72 hrs
[18] = target: Amyloid-beta precursor protein (Homo sapiens) (UniProt P05067); assay: Anti-oligomeric activity against Abeta42 (unknown origin) assessed as depletion of the formation of toxic HMW Abeta42 oligomers at 1 uM measured at day 7 to 10 from sample solubilization by capillary electrophoresis assay; settings: time 7-10 day; procedure, shortened: as §2
Microglia [19] = assay: Antiinflammatory activity against Sprague-Dawley rat microglial cells assessed as downregulation of NLRP3 mRNA expression at 5 uM pretreated with compound for 1 hr followed by LPS stimulation for 6 hrs by real-time PCR analysis; type: functional, cell-based; settings: time 7.0 hrs; procedure, shortened: as §5
[20] = Toxicity against Drosophila W1118 assessed as minimum toxic concentration by measuring eclosion rate measured for 72 hrs
[21] = Toxicity against Drosophila W1118 assessed as proportion of eclosed-flies at 30 uM measured after 72 hrs
Microglia [22] = assay: Cytotoxicity against Sprague-Dawley rat microglial cells assessed as decrease in cell viability at 10 uM incubated for 24 hrs by MTT assay; type: toxicity, cell-based
Procedure, shortened: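 Primary rat microglia, 6×10^4 cells/well, switched to serum-free medium 1 h before 24 h exposure (1–20 μM, DMSO ≤0.1%). MTT 0.18 mg/mL for 4 h at 37 °C, formazan dissolved in DMSO, absorbance 570 nm (reference 630 nm). Vehicle-treated cells = 100% viability.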

Microglia [23] = assay: Antiinflammatory activity against Sprague-Dawley rat microglial cells assessed as inhibition of LPS-induced TNF-alpha production at 1 to 5 uM pretreated with compound for 1 hr followed by LPS stimulation for 24 hrs by ELISA; type: functional, cell-based; settings: dose 1-5 µM, time 25.0 hrs; procedure, shortened: as §3
Microglia [24] = assay: Antiinflammatory activity against Sprague-Dawley rat microglial cells assessed as downregulation of IL-1 beta mRNA expression at 5 uM pretreated with compound for 1 hr followed by LPS stimulation for 6 hrs by real-time PCR analysis; type: functional, cell-based; settings: time 7.0 hrs; procedure, shortened: as §5
[25] = Effect on IL-1 beta release in Sprague-Dawley rat microglial cells at 5 uM by ELISA; type: toxicity, cell-based; settings: microglia; procedure, shortened: as §3

Amyloid-beta precursor protein (Homo sapiens), sequence (P05067 whole entry): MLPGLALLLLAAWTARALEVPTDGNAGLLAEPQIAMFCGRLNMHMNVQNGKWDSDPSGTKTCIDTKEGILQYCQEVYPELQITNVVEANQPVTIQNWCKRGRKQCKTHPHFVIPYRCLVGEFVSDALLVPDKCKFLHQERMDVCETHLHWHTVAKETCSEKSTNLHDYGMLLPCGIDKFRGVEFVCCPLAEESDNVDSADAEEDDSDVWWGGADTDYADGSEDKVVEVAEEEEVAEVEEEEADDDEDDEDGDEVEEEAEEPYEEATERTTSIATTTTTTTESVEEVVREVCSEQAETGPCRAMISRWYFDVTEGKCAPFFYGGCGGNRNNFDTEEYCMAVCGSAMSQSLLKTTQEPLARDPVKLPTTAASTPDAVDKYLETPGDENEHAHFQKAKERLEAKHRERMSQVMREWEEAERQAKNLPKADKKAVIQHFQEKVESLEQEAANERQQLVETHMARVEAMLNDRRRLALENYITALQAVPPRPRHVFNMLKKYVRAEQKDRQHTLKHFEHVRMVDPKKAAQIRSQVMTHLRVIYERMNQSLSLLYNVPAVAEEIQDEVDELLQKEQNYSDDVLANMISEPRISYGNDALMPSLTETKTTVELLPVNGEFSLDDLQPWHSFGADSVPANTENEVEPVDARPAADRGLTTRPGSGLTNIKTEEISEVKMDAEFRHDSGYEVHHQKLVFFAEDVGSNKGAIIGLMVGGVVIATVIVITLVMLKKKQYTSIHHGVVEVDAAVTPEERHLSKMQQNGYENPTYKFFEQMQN
Keap1/Nrf2 (Homo sapiens), sequence (Q14145 whole entry, looked up): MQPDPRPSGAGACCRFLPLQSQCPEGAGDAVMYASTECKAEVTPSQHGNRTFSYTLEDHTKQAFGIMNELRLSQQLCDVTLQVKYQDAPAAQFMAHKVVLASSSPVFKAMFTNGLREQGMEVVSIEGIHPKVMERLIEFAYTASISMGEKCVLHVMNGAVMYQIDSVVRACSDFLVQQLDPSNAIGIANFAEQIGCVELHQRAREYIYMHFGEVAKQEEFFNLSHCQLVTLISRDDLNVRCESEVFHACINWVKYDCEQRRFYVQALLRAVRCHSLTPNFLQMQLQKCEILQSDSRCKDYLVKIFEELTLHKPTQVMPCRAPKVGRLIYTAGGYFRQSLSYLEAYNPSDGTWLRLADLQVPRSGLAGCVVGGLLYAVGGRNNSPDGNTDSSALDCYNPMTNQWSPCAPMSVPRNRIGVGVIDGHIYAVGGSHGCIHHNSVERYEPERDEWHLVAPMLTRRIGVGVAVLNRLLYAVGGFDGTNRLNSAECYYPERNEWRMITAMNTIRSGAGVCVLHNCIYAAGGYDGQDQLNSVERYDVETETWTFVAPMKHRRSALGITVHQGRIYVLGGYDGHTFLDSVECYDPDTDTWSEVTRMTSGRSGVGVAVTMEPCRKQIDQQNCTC
Keap1/Nrf2 (Homo sapiens), sequence (Q16236 whole entry, looked up): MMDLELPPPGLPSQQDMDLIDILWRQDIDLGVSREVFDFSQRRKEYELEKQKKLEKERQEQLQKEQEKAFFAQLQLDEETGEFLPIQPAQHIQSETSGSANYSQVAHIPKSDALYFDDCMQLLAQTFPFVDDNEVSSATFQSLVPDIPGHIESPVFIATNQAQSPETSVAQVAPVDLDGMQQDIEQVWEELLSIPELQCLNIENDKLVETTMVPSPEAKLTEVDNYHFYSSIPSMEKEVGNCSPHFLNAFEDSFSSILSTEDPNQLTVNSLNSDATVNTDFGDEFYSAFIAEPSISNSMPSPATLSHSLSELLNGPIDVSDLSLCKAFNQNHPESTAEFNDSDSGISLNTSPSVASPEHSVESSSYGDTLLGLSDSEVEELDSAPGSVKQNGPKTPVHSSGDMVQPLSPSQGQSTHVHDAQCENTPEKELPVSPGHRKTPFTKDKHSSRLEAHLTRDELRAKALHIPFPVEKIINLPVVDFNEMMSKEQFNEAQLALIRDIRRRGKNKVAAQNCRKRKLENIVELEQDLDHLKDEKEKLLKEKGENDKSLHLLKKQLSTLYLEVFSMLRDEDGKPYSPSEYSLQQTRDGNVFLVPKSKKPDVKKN

CCOC(=O)Cn1cc(C/C(C(=O)/C=C/c2ccc(OC)cc2)=C(O)\C=C\c2ccc(OC)cc2)nn1
Activity (SH-SY5Y [1]): Toxic
inhibition at 2.5 µM (SH-SY5Y [2]): 28%
inhibition (Drosophila [3]): Active
Activity [4]: Active
Activity [5]: Active
Activity (SH-SY5Y [6]): Active
Activity [7]: 94.037%
Activity [8]: Non-Toxic
Activity [9]: 94.732%
Activity (Drosophila [10]): Active
Activity (Microglia [11]): Active
Activity (Microglia [12]): Active
inhibition (Drosophila [13]): Active
Activity [14]: 68.373%
Activity (Drosophila [15]): Active
Activity (Drosophila [16]): inactive
Activity [17]: 83.806%
Activity [18]: Active
Activity (Microglia [19]): Active
MTC [20]: 10 µM
Activity [21]: 81.642%
Activity (Microglia [22]): Toxic
Activity (Microglia [23]): Active
Activity (Microglia [24]): Active
Activity [25]: Non-Toxic
